Measurements gathered from unrelated publications.
Each line is one published result; the experiments were not run side by side.
Target: RAC-beta serine/threonine-protein kinase (AKT2, Homo sapiens, UniProt P31751)

Compound	read-out	method	tested at	remaining binding [%]
C[C@@H]1CCN(c2nccc(-c3cnn4ncccc34)n2)C1	binding		1 µM	93
c1cncc(-c2cccc(Nc3nccc(NC4CCCCC4)n3)c2)c1	binding	competition with immobilised ligand	10 µM	62
CN(C)c1nccc(-c2cnc3ncccn23)n1	binding		1 µM	88
COc1cnc(Nc2cccc(S(N)(=O)=O)c2)nc1N1CCN(c2ccccc2)C(=O)C1	binding	competition with immobilised ligand	1 µM	100
CN(C)CC#Cc1ccc(OCCCc2sc(N3CCc4cccc(C(=O)Nc5nc6ccccc6s5)c4C3)nc2C(=O)O)c(F)c1	cell-free assay	competition with immobilised ligand	1 µM	100
Cc1cnn2ncc(-c3ccnc(N(C)C)n3)c2c1	binding		1 µM	100
Cc1cnc(Nc2ccc(C(=O)N3CCC(N4CCCC4)CC3)cc2)nc1-c1cc2ccccc2s1	binding	competition with immobilised ligand	1 µM	83
F[C@@H]1CCN(c2nccc(-c3cnn4ncccc34)n2)C1	binding		1 µM	86
O=C(NCC1CCOCC1)c1n[nH]cc1NC(=O)c1c(F)cccc1F	binding	competition with immobilised ligand	1 µM	100
Nc1ncc2c(n1)-c1c([nH]c3ccc(C#CC4CC4)cc13)CCCC2	binding	competition with immobilised ligand	1 µM	100
O=C(O)[C@H]1[C@H](Cn2nnc3ccccc3c2=O)CC[C@@H]1C(=O)c1ccc(OCCC2CCOCC2)cc1	cell-free assay	competition with immobilised ligand	1 µM	88
COc1ncc2cc3ccccc3nc2c1C#N	cell-free assay	competition with immobilised ligand	5 µM	95
O=C(NCCCN1CCOCC1)c1ccc(Nc2ncc(Cl)c(-c3ccc(Cl)s3)n2)cc1	binding	competition with immobilised ligand	1 µM	100
Cc1nc(N2CC[C@@H](O)C2)ncc1-c1cc(C(F)(F)F)cc2[nH]ncc12	binding	competition with immobilised ligand	1 µM	87
C[C@@H]1CN(c2ccc3ncc(-c4ccc5[nH]nc(C6CC6)c5c4)n3n2)C[C@H](C)O1	binding	competition with immobilised ligand	0.5 µM	97
COc1ccnn2ncc(-c3ccnc(N(C)C)n3)c12	binding		1 µM	100
CN(C)c1ncnc(-c2ccc3nc(Nc4cc(CN5CCN(C(=O)CC(F)(F)F)CC5)ccn4)[nH]c3c2)c1Cl	cell-free assay	competition with immobilised ligand	1 µM	95
CC(C)(C)c1ccc(-c2nc(CBr)nn2-c2cccc(O)c2)cc1	cell-free assay	competition with immobilised ligand	10 µM	70
CCCOc1ccc([C@H]2[C@H](C(=O)O)[C@@H](c3ccc4c(c3)OCO4)CN2CC(=O)Nc2c(CC)cccc2CC)cc1	cell-free assay	competition with immobilised ligand	1 µM	100
c1cnn2ncc(-c3ccnc(N4CCC45COC5)n3)c2c1	binding		1 µM	96
CC(=O)N1CCC(c2ccc(C(=O)NC(=N)N)cc2C(F)(F)F)CC1	cell-free assay	competition with immobilised ligand	1 µM	99
N[C@@H]1CCN(c2nccc(-c3cnn4ncccc34)n2)C1	binding		1 µM	100
Cc1c[nH]c2nccc(Oc3c(F)cc(Nc4cc(Cl)nc(N)n4)cc3F)c12	cell-free assay	competition with immobilised ligand	0.1 µM	98
O=C(c1ccc(Nc2ncc(Cl)c(-c3ccc(Cl)s3)n2)cc1)N1CCC(N2CCCC2)CC1	binding	competition with immobilised ligand	1 µM	89
